Tests used:
[1] = Cytotoxicity against human MT4 cells; type: cell-based
Summary of the method: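 Cytotoxicity measured in MT-4 cells in parallel with the 7-day multi-cycle antiviral assay. CC50 is the mean of at least three experiments.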

[2] = test system: Human immunodeficiency virus 1; test: Antiviral activity against luciferase-bearing envelope-defective HIV-1 NL4-3 pseudotype virus infected in human MT4 cells co-infected with HIV1 HXBc2 envelope by single cycle infection assay; type: functional, organism-based; conditions: Human immunodeficiency virus 1, NL4-3, MT4
Summary of the method: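 Single-cycle infection of MT-4 cells with a luciferase-bearing env-defective NL-4.3 virus pseudotyped with HIV-1 env (HXBc2), read by luciferase. EC50 is the mean of at least three experiments.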

[3] = Inhibition of HIV integrase strand transfer activity; parameters: species or system Human immunodeficiency virus
Summary of the method: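 Strand-transfer assay on purified integrase using 3'-processed oligonucleotides. % inhibition = [1 − (sample counts/mean positive control)] × 100, plotted against log molar concentration. IC50 is taken from a sigmoidal dose-response fit with variable slope and is the mean of at least three experiments.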

[4] = test system: Human immunodeficiency virus 1; test: Antiviral activity against luciferase-bearing envelope-defective HIV-1 NL4-3 pseudotype virus infected in human MT4 cells co-infected with HIV1 HXBc2 envelope after 7 days by multi-cycle assay; type: functional, organism-based; conditions: Human immunodeficiency virus 1, NL4-3, MT4, 168 h
Summary of the method: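 Multi-cycle antiviral assay run for 7 days in MT-4 cells, in parallel with the cytotoxicity assay. EC50 is the mean of at least three experiments.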

[5] = target: Human immunodeficiency virus type 1 integrase (Human immunodeficiency virus 1, UniProt Q7ZJM1, N155H); test: Inhibition of HIV integrase N155H mutant
Sequence of Human immunodeficiency virus type 1 integrase (Q7ZJM1 entry or part of it N155H): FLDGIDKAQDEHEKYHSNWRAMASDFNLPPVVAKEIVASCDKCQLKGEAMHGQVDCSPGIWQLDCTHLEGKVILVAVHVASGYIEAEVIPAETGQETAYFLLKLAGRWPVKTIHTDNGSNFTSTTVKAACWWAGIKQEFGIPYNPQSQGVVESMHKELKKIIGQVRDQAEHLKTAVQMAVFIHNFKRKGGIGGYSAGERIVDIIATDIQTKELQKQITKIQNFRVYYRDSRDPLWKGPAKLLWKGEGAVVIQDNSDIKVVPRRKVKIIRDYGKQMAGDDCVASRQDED

[6] = Oral bioavailability in Sprague-Dawley rat at 50 mg/kg after 24 hrs by LC/MS/MS analysis; type: ADME, organism-based; conditions: in vivo
Summary of the method: (§1)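 Female Sprague-Dawley rats randomly assigned to two groups: 13 rats dosed 5 mg/kg intravenously, 8 rats dosed 50 mg/kg orally. Blood collected at 7 time points after dosing. Bioavailability taken over 24 h.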

[7] = target: RNA-directed RNA polymerase (Hepacivirus hominis, UniProt O39930); test: Inhibition of HCV RNA polymerase
Sequence of RNA-directed RNA polymerase (O39930 whole entry): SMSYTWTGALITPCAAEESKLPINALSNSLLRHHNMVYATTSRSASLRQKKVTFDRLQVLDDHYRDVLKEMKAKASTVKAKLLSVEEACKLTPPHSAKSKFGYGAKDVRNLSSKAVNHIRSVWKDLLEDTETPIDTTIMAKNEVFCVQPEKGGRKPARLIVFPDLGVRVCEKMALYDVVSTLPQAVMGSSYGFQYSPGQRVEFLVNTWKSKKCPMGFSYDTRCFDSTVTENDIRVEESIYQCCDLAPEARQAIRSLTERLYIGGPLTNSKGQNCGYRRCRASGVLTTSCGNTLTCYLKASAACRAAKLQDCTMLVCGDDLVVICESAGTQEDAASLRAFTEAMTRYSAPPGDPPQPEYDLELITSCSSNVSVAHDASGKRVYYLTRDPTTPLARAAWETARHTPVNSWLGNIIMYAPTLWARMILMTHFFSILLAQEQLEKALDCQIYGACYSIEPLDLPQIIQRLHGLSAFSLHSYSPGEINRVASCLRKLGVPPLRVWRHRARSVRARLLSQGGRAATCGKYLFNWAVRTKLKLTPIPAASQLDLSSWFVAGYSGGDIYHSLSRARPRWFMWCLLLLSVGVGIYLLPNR

[8] = Plasma protein binding in rat by Rapid Equilibrium Dialysis method; type: ADME, cell-free; conditions: read-out: PPB (converted)
Summary of the method: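 Protein binding measured by rapid equilibrium dialysis.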

[9] = Plasma concentration in rat at 50 mg/kg after 18 hrs; type: ADME, organism-based
Summary of the method: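 Female Sprague-Dawley rats (8) given 50 mg/kg orally, with blood collected at 7 time points after dosing.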

[10] = test system: Human immunodeficiency virus; test: Ratio of EC90 for HIV integrase assessed as accumulation of 2-LTR to IC50 for HIV integrase strand transfer activity
[11] = Lipophilicity Log P of the compound; type: physicochemical; conditions: octanol/water
[12] = Half life in Sprague-Dawley rat at 5 mg/kg, iv and 50 mg/kg, po by LC/MS/MS analysis; type: ADME, organism-based; conditions: in vivo; summary of the method: as §1
[13] = Therapeutic index, ratio of CC50 for human MT4 cells to EC50 for luciferase-bearing envelope-defective HIV-1 NL4-3 pseudotype virus infected in human MT4 cells co-infected with HIV1 HXBc2 envelope; type: cell-based; conditions: read-out: Ratio CC50/EC50
[14] = test system: Human immunodeficiency virus; test: Ratio of EC50 for HIV integrase assessed as accumulation of 2-LTR to IC50 for HIV integrase strand transfer activity
[15] = Inhibition of […] reverse transcriptase
[16] = test system: Salmonella typhimurium; test: Mutagenicity in Salmonella typhimurium by Ames test; type: toxicity, organism-based; conditions: salmonella enterica subsp. enterica serovar typhimurium

| SMILES | EC50 [2] [nM] | IC50 [3] [nM] | CC50 [1] [nM] | further results |
| --- | --- | --- | --- | --- |
| O=C(NO)c1ncc(CS(=O)(=O)c2ccc(F)cc2)c(CO)c1O | 9300 | 10000 | 50000 | – |
| O=C(CC1CCCCC1)Nc1cnc(C(=O)NO)c(O)c1CO | 11000 | – | 50000 | – |
| O=C(NO)c1ncc(CS(=O)(=O)Cc2ccc(F)cc2)c(CO)c1O | 4350 | 2300 | 16000 | – |
| Cc1ccc(CC(=O)Nc2cnc(C(=O)NO)c(O)c2CO)cc1 | 4500 | – | 32000 | – |
| COc1ccc(CC(=O)Nc2cnc(C(=O)NO)c(O)c2CO)cc1 | 1500 | – | 25000 | – |
| O=C(NO)c1ncc(CSc2ccc(F)cc2)c(CO)c1O | – | 250 | – | – |
| O=C(NCCc1ccc(F)cc1)c1cnc(C(=O)NO)c(O)c1CO | 2000 | 2300 | 23000 | – |
| O=C(NO)c1ncc(/C=C/c2ccc(F)cc2)c(CO)c1O | > 10000 | > 100000 | 50000 | – |
| O=C(Nc1cnc(C(=O)NO)c(O)c1CO)c1ccc(F)cc1 | 6300 | 300 | 50000 | – |
| O=C(Cc1ccc2c(c1)OCO2)Nc1cnc(C(=O)NO)c(O)c1CO | 1860 | – | 50000 | – |
| O=C(Cc1ccc(F)c(Cl)c1)Nc1cnc(C(=O)NO)c(O)c1CO | 25 | 29 | 22000 | EC50 [4]: 128 nM; EC50 [5]: > 300 nM; bioavailability [6]: 25%; EC50 [7]: > 50000 nM; fraction unbound [8]: 0.11; concentration at 18 h [9]: > 25 nM; Ratio [10]: 10; logP [11]: 0.6; half-life [12]: 43.8 min; selectivity ratio [13]: > 1000; Ratio [14]: 7; EC50 [15]: > 50000 nM; Activity [16]: Non-toxic |

The remaining compounds from weak to strong by EC50 [2], led by results:

| EC50 [2] [nM] | IC50 [3] [nM] | SMILES | CC50 [1] [nM] | further results |
| --- | --- | --- | --- | --- |
| 695 | 550 | O=C(NO)c1ncc(CNCc2ccc(F)cc2)c(CO)c1O | 20000 | – |
| 500 | 550 | O=C(NO)c1ncc(CCCc2ccc(F)cc2)c(CO)c1O | 2000 | – |
| 400 | – | O=C(Cc1cc(F)cc(F)c1)Nc1cnc(C(=O)NO)c(O)c1CO | 31000 | – |
| 100 | – | O=C(Cc1ccccc1)Nc1cnc(C(=O)NO)c(O)c1CO | 54000 | – |
| 100 | – | O=C(Cc1ccc(F)c(F)c1)Nc1cnc(C(=O)NO)c(O)c1CO | 51000 | – |
| 76 | 327 | O=C(NO)c1ncc(CCc2ccc(F)cc2)c(CO)c1O | 21000 | – |
| 40 | – | O=C(Cc1ccc(Cl)c(Cl)c1)Nc1cnc(C(=O)NO)c(O)c1CO | 50000 | – |
| 40 | 328 | O=C(Nc1ccc(F)cc1)c1cnc(C(=O)NO)c(O)c1CO | 50000 | – |
| 20 | 25 | O=C(NO)c1ncc(CNc2ccc(F)cc2)c(CO)c1O | 50000 | – |
| 15 | 80 | O=C(NO)c1ncc(COCc2ccc(F)cc2)c(CO)c1O | 11000 | – |
| 7 | 41 | O=C(NO)c1ncc(COc2ccc(F)cc2)c(CO)c1O | 27000 | – |

Source: ChEMBL document CHEMBL3763044, “Pyridoxine hydroxamic acids as novel HIV-integrase inhibitors” (Bioorg Med Chem Lett, 2016)
